Assay results reported in ChEMBL document CHEMBL5241063, “Synthetic and medicinal perspective of quinolines as antiviral agents” (Eur J Med Chem, 2021).
pEC50, pIC50: −log10 of the molar value.

What was measured:
[1] = Inhibition of HIV-1 integrase; set-up: species or system Human immunodeficiency virus 1
[2] = molecular target: Human immunodeficiency virus type 1 reverse transcriptase (Human immunodeficiency virus 1, UniProt Q72547); assay: Inhibition of HIV-1 reverse transcriptase incubated for 90 mins by liquid scintillation counting analysis
[3] = Cytotoxicity against human RD cells by neutral red method; assay type: toxicity, cell-based
[4] = test system: SNB-19; assay: (§1) Cytotoxicity against human SNB-19 cells incubated for 24 hrs; assay type: toxicity, cell-based; conditions: snb-19, 24 h
[5] = test system: Vero; assay: (§2) Cytotoxicity against african green monkey Vero cells incubated for 48 hrs; assay type: toxicity, cell-based; conditions: chlorocebus sabaeus, vero, 48 h
[6] = test system: Human immunodeficiency virus 1; assay: Antiviral activity against HIV-1 IIIB infected in human MT2 cells assessed as inhibition of viral replication by p24 ELISA method; assay type: functional, organism-based; conditions: Human immunodeficiency virus 1, IIIB
[7] = test system: Human immunodeficiency virus 1; assay: Antiviral activity against HIV-1 92US657 infected in human MT2 cells assessed as inhibition of viral infection; assay type: functional, organism-based; conditions: Human immunodeficiency virus 1, 92US657, MT2
[8] = test system: Human immunodeficiency virus 1; assay: Antiviral activity against HIV-1 infected in human HeLa P4 cells assessed as inhibition of viral particles production; assay type: functional, organism-based; conditions: Human immunodeficiency virus 1, HeLaP4
[9] = test system: enterovirus D68; assay: Antiviral activity against Enterovirus D68 US/KY/14-18953 infected in human RD cells assessed as reduction in virus induced cytopathic effect; assay type: functional, organism-based; conditions: Enterovirus D, US/KY/14-18953, RD
[10] = Selectivity index, ratio of CC50 for cytotoxicity against human RD cells to EC50 for antiviral activity against Enterovirus D68 US/KY/14-18953 infected in human RD cells; assay type: toxicity, cell-based; conditions: read-out: Ratio CC50/EC50
[11] = test system: Human immunodeficiency virus 1; assay: Anti-HIV activity against HIV-1 NL4.3 infected in human MT2 cells measured after 7 days by MTT assay; assay type: functional, organism-based; conditions: Human immunodeficiency virus 1, NL4.3, MT2, 168 h
[12] = test system: Human immunodeficiency virus 1; assay: Anti-HIV activity against HIV-1 NL4.3 infected in human MT2 cells measured after 48 hrs by luminescence based assay; assay type: functional, organism-based; conditions: Human immunodeficiency virus 1, NL4.3, MT2, 48 h
[13] = test system: Ebolavirus; assay: Antiviral activity against recombinant VSV-deltaG pseudotyped GFP-tagged EBOV infected in human Huh-7 cells preincubated with cells for 1 hr followed by viral infection and measured after 16 hrs by […] assay; assay type: functional, organism-based; conditions: Orthoebolavirus
[14] = Selectivity index, ratio of CC50 for cytotoxicity against human Huh-7 cells to IC50 for antiviral activity against recombinant VSV-deltaG pseudotyped GFP-tagged EBOV infected in human Huh-7 cells; assay type: toxicity, cell-based; conditions: read-out: Ratio CC50/IC50
[15] = test system: Human immunodeficiency virus 1; assay: Antiviral activity against HIV-1 infected in human CEM-SS cells assessed as reduction in virus induced cytopathic effect by XTT assay; assay type: functional, organism-based; conditions: Human immunodeficiency virus 1, CEM-SS
[16] = Cytotoxicity against human CEM-SS cells assessed as inhibition of cell growth; assay type: toxicity, cell-based
[17] = test system: Zika virus; assay: Antiviral activity against ZIKV PRVABC59; assay type: functional, organism-based
Outline: (§3)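 Human glioblastoma SNB-19 cells were infected with ZIKV strain PRVABC59 at MOI 1. Virus production was measured by titer assay in Vero cells. Niclosamide served as positive and quality control in each antiviral assay.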

[18] = as §1; assay type: toxicity, cell-based; conditions: SNB-19 cells
[19] = as §2; assay type: toxicity, cell-based; conditions: chlorocebus sabaeus, Vero cells
[20] = Selectivity index, ratio of CC50 for cytotoxicity against human SNB-19 cells to EC50 for antiviral activity against ZIKV PRVABC59; assay type: toxicity, cell-based; conditions: read-out: Ratio CC50/EC50; outline: as §3
[21] = Selectivity index, ratio of CC50 for cytotoxicity against african green monkey Vero cells to EC50 for antiviral activity against ZIKV PRVABC59; assay type: toxicity, cell-based; conditions: read-out: Ratio CC50/EC50
[22] = test system: dengue virus type 2; assay: Antiviral activity against Dengue virus serotype 2 infected in african green monkey Vero cells assessed as reduction in virus yield preincubated for 1 hr followed by replacement with medium containing compounds and measured after 48 hrs by crystal violet staining based plaque assay; assay type: functional, organism-based
[23] = Cytotoxicity against african green monkey Vero cells incubated for 48 hrs by CellTiter-Glo luminescence based assay; assay type: toxicity, cell-based; conditions: chlorocebus sabaeus
[24] = Cytotoxicity against african green monkey Vero E6 cells by CCK8 assay; assay type: toxicity, cell-based, Vero C1008; conditions: chlorocebus sabaeus
[25] = test system: Human immunodeficiency virus 1; assay: Antiviral activity against HIV-1 infected in human H9 cells assessed as inhibition of viral replication; assay type: functional, organism-based; conditions: Human immunodeficiency virus 1, H9

With `O=C(NNc1ccc([N+](=O)[O-])cc1[N+](=O)[O-])c1ccc2ccc(C(=O)O)c(O)c2n1` the pIC50 [1] was 5.52.
`COc1cc(/C=C/c2ccc3ccc(C(=O)O)c(O)c3n2)cc(O)c1O` gave a pIC50 [1] of 6.15.
In the case of `O=C(O)c1ccc2ccc(/C=C/c3ccc(O)c(O)c3)nc2c1O`, the pIC50 [1] was 5.62.
For `O=C(O)c1ccc2ccc(/C=C/c3ccccc3)nc2c1O`, the pIC50 [1] was 5.28.
In the case of `CC(C)[C@H]1C(=O)OC[C@@H](NC(=O)c2nc3ccccc3cc2O)C(=O)N2CCCC[C@H]2C(=O)NCC(=O)N(C)CC(=O)N(C)[C@@H](C(C)C)C(=O)OC[C@@H](NC(=O)c2nc3ccccc3cc2O)C(=O)N2CCCC[C@H]2C(=O)NCC(=O)N(C)CC(=O)N1C`, the pIC50 [2] was 9.89.
`CCN(CC)CCNC(=O)c1cc(OC(C)C)nc2ccccc12` showed a CC50 [3] of 11200 nM.
Compound `C=C1CC[C@@H]2[C@](C)(CO)[C@H](O)CC[C@@]2(C)[C@@H]1C/C=C1/C(=O)OC[C@@H]1Oc1c(Cl)cc(Cl)c2cccnc12` has a CC50 [4] greater than 100000 nM and a CC50 [5] greater than 100000 nM.
`C=C1CC[C@@H]2[C@](C)(CO)[C@H](O)CC[C@@]2(C)[C@@H]1C/C=C1/C(=O)OC[C@@H]1Oc1cccc2ccc(C)nc12` showed a CC50 [4] greater than 100000 nM.
`Cc1cccc2cc(/C=C3\NC(=O)N(Cc4ccccc4)C3=O)c(Cl)nc12` showed a pEC50 [6] of 6.83 and a pEC50 [7] of 6.28.
Compound `COc1cc(/C=C/c2ccc3c(C(=O)O)cc(C(=O)O)c(O)c3c2)cc(O)c1O` has a pIC50 [8] of 5.80.
Work on `CN(C)CCNC(=O)c1cc(Oc2ccccc2)nc2ccccc12` yielded a pEC50 [9] of 6.40, a CC50 [3] of 73700 nM and a selectivity ratio [10] of 184.
`COc1nc2ccccc2cc1/C=C1\NC(=O)N(Cc2ccccc2)C1=O` gave a pEC50 [6] of 5.85 and a pEC50 [7] of 6.28.
Compound `Cc1ccc2cc(/C=C3\NC(=O)N(Cc4ccccc4)C3=O)c(Cl)nc2c1` has a pEC50 [6] of 6.15 and a pEC50 [7] of 6.28.
`COc1ccc2nc(OC)c(/C=C3\NC(=O)N(CCc4ccccc4)C3=O)cc2c1` gave a pEC50 [6] of 5.82 and a pEC50 [7] of 6.28.
`O=C1N/C(=C\c2cc3ccccc3nc2Cl)C(=O)N1Cc1ccccc1` showed a pEC50 [6] of 4.30 and a pEC50 [7] of 6.28.
Work on `COc1ccc2cc(/C=C3\NC(=O)N(CCc4ccccc4)C3=O)c(Cl)nc2c1` yielded a pEC50 [6] of 6.34 and a pEC50 [7] of 6.28.
In the case of `COc1ccc2nc(Cl)c(/C=C3\NC(=O)N(Cc4ccccc4)C3=O)cc2c1`, the pEC50 [6] was 5.71 and the pEC50 [7] was 6.28.
Compound `Cc1ccc2cc(/C=C3\NC(=O)N(CCc4ccccc4)C3=O)c(Cl)nc2c1` has a pEC50 [6] of 5.59 and a pEC50 [7] of 6.28.
With `COc1cc(OC)c2ccc(-c3cccc([N+](=O)[O-])c3)nc2c1` the pIC50 [11] was 4.73.
Work on `COc1cc2c(c(OC)c1)[C@@H](N1CCCC1=O)C[C@@H](c1cccc(N)c1)N2` yielded a pIC50 [12] of 4.30.
Work on `CCN(CC)Cc1cc(Nc2ccnc3cc(I)ccc23)ccc1O` yielded a pIC50 [13] of 6.19 and a selectivity ratio [14] greater than 130.
Compound `Nc1cccc([C@@H]2C[C@H](N3CCCC3=O)c3ccccc3N2)c1` has a pIC50 [12] of 4.30.
Compound `O=C1N/C(=C\c2cc3ccccc3nc2Cl)C(=O)N1CCc1ccccc1` has a pEC50 [6] of 5.53 and a pEC50 [7] of 6.28.
Work on `Cc1ccc2nc(Cl)c(/C=C3\NC(=O)N(Cc4ccccc4)C3=O)cc2c1` yielded a pEC50 [6] of 5.26 and a pEC50 [7] of 6.28.
`CN(C)CCNC(=O)c1cc(Oc2ccccc2)nc2ccc(F)cc12` gave a pEC50 [9] of 6.22.
`O=C1N/C(=C\c2cccc3ccccc23)C(=O)N1CCc1ccccc1` gave a pEC50 [6] of 5.71 and a pEC50 [7] of 6.28.
`Cc1ccc2nc(Cl)c(/C=C3\NC(=O)N(CCc4ccccc4)C3=O)cc2c1` gave a pEC50 [6] of 4.64 and a pEC50 [7] of 6.30.
With `C=CC(C)(C)C1(CC=C(C)C)C(=O)Nc2ccccc2C1OCC=C(C)C` (centres undefined) the pEC50 [15] was 5.79 and the pIC50 [16] was 4.57.
In the case of `COc1nc2ccccc2cc1/C=C1\NC(=O)N(CCc2ccccc2)C1=O`, the pEC50 [6] was 6.38 and the pEC50 [7] was 6.28.
Work on `COc1ccc2nc(Cl)c(/C=C3\NC(=O)N(CCc4ccccc4)C3=O)cc2c1` yielded a pEC50 [6] of 6.00 and a pEC50 [7] of 6.28.
With `Cc1cc(C)c2c(c1)N[C@H](c1cccc(N)c1)C[C@@H]2N1CCCC1=O` the pIC50 [12] was 4.30.
`COc1ccc2nc(OC)c(/C=C3\NC(=O)N(Cc4ccccc4)C3=O)cc2c1` showed a pEC50 [6] of 6.57 and a pEC50 [7] of 6.28.
`CCCCCCCCN(C)Cc1cc(Nc2ccnc3cc(I)ccc23)ccc1O` showed a pIC50 [13] of 6.59 and a selectivity ratio [14] greater than 100.
`CCCCCCNCc1cc(Nc2ccnc3cc(Cl)ccc23)ccc1O` gave a pIC50 [13] of 6.54.
Work on `CN(C)CCNC(=O)c1cc(Oc2cccs2)nc2ccccc12` yielded a pEC50 [9] of 7.40 and a selectivity ratio [10] greater than 600.
In the case of `CCCCN(CCCC)Cc1cc(Nc2ccnc3cc(Cl)ccc23)ccc1O`, the pIC50 [13] was 6.14 and the selectivity ratio [14] was greater than 130.
`C=C1CC[C@H]2[C@@](C)(CCC(O)[C@@]2(C)CO)[C@@H]1C/C=C1/C(=O)OC[C@H]1Oc1cccc2cccnc12` (some centres undefined) gave a pEC50 [17] of 4.96, a CC50 at 24 h [18] of 60100 nM and a CC50 at 48 h [19] of 22800 nM. For the same compound, the selectivity ratio [20] was 5.5 and the selectivity ratio [21] was 2.1.
With `Cc1cccc2cc(/C=C3\NC(=O)N(CCc4ccccc4)C3=O)c(Cl)nc12` the pEC50 [6] was 6.30 and the pEC50 [7] was 6.28.
`CC(C)c1ccc2c(Cl)cc(Cl)c(O)c2n1` showed a pIC50 [22] of 5.52 and a CC50 at 48 h [23] of 16100 nM.
`O=C(NCCN1CCCC1)c1cc(Oc2cccs2)nc2ccccc12` gave a pEC50 [9] of 7.22 and a selectivity ratio [10] greater than 600.
Compound `O=C(O)/C=C\c1cc(C(=O)O)c(O)c2cc(/C=C/c3ccc(O)c(O)c3)ccc12` has a pIC50 [8] of 4.46.
`CN(C)CCNC(=O)c1cc(Oc2ccccc2)nc2ccc(Cl)cc12` showed a pEC50 [9] of 5.92.
`CCN(CC)Cc1cc(Nc2c(Oc3ccccc3)cnc3cc(Cl)ccc23)ccc1O` showed a pIC50 [13] of 6.14.
For `CC(C)Oc1ccc2cc(/C=C3\NC(=O)N(CCc4ccccc4)C3=O)c(Cl)nc2c1`, the pEC50 [6] was 6.48 and the pEC50 [7] was 6.28.
With `O=C1N/C(=C\c2cccc3ccccc23)C(=O)N1Cc1ccccc1` the pEC50 [6] was 5.82 and the pEC50 [7] was 6.28.
`CC(C)Cc1ccc2c(Cl)cc(Cl)c(O)c2n1` gave a pIC50 [22] of 6.31 and a CC50 at 48 h [23] of 19400 nM.
`O=C(NCc1ccc(O)c(O)c1)c1ccc2ccc(C(=O)O)c(O)c2n1` showed a pIC50 [1] of 5.30.
Work on `O=C(NCc1ccc(O)c(O)c1O)c1ccc2ccc(C(=O)O)c(O)c2n1` yielded a pIC50 [1] of 5.82.
`COc1cc(NC(=O)c2ccc3ccc(C(=O)O)c(O)c3n2)cc(O)c1O` showed a pIC50 [1] of 5.19.
In the case of `CCN(CC)Cc1cc(Nc2ccnc3cc(Cl)ccc23)ccc1O` [AMODIAQUINE], the selectivity ratio [14] was 37.
Work on `C=CC(C)(C)C1(CC=C(C)C)C(=O)Nc2ccccc2C1=O` (centres undefined) [BUCHAPINE] yielded a pIC50 [16] of 4.54.
`CCN(CC)CCCC(C)Nc1ccnc2cc(Cl)ccc12` (centres undefined) [CHLOROQUINE] showed a CC50 [24] of 250000 nM.
With `COc1c2ccc(O)cc2nc2occc12` [CONFUSAMELINE] the pEC50 [25] was greater than 5.23.
`COc1c2ccoc2nc2c(OC)cccc12` [GAMMA-FAGARINE] showed a pEC50 [25] greater than 5.23.
Work on `COc1c2[nH]c3occc3c(OC)c-2ccc1=O` [HAPLOPINE] yielded a pEC50 [25] greater than 5.23.
Compound `CCN(CCO)CCCC(C)Nc1ccnc2cc(Cl)ccc12` (centres undefined) [HYDROXYCHLOROQUINE] has a CC50 [24] of 273000 nM.
